# Measurements as given in publication PMC11561146 (Communications Biology, 2024).
# “Also recorded” adds a separate entry of the source.
# Tests used:
# heme-TrK13-R539T complex = assay: Detection of AAS by UV-visible spectrophotometry; format: biochemical, Plasmodium falciparum; conditions: 200 µM ART, 30 min
# Method in brief: (§1)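 Purified recombinant protein (10 µM) is incubated for 1 h at room temperature with or without equimolar dithionite-reduced heme (or Zn-PPIX). It is then desalted on a G-25 spin column to remove unbound heme. The >5 kDa eluate is incubated with 200 µM ART or DOA for 30 min. Spectra are scanned at 250–700 nm for the Soret peak, with no-heme and no-ART controls.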
# heme-bound TrK13-WT = assay: Detection of AAS by UV-visible spectrophotometry; format: biochemical, Plasmodium falciparum; conditions: for increase in the intensity of the 380 nm peak vs heme-bound protein without ART: 200 µM ART or DOA, 30 min, after G-25 desalting
# [1] = test system: heme bound to TrK13-R539T; assay: Detection of AAS by HPLC, protein-bound heme after G-25 desalting; format: biochemical, Plasmodium falciparum; conditions: heme-TrK13 mixture desalted (G-25) before ART addition
# Method in brief: (§2)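 Recombinant TrK13 protein (10 µM) was incubated with 60 µM reduced heme for 30 min at 37°C. Unbound heme was removed on a G-25 desalting column, then 72 µM test compound was added for another 30 min. Products were separated on a C4 column at 1 mL/min with 0.05% TFA water/acetonitrile (A/B 63/37 to 52/48 over 15 min, then 15 min hold). Detection was at 410 nm. AAS was expressed as a percentage of heme peak area (AUC); mean ± SD, three independent experiments.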
# heme-PfHRP2 complex = assay: Detection of AAS by UV-visible spectrophotometry; format: biochemical, Plasmodium falciparum; conditions: ART, 30 min
# TrK13-WT [2] = target: T1, TrK13-WT (Plasmodium falciparum, UniProt Q8IDQ2); assay: UV-visible spectrophotometry of heme binding
# T1 sequence (Q8IDQ2 189-726): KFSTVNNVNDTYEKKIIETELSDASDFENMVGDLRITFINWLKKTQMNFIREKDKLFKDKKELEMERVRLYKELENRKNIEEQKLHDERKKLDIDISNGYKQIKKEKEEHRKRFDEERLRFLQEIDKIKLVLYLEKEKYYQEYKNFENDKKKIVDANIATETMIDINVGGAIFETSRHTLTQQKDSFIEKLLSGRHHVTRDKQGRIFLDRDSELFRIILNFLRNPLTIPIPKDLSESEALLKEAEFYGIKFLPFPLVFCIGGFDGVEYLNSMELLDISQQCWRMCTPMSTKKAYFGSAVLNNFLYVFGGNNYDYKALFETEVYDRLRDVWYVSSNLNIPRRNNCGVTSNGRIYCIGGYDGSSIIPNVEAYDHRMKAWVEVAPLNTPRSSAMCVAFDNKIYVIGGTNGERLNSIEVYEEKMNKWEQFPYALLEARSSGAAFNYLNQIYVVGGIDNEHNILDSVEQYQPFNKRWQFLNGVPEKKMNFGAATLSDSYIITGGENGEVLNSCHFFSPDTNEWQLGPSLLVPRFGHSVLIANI
# heme-BSA complex = heme-BSA complex (Bos taurus, UniProt P02769); assay: Detection of AAS by UV-visible spectrophotometry; format: biochemical; conditions: ART, 30 min
# Sequence of heme-BSA complex (P02769 25-607, one chain of several): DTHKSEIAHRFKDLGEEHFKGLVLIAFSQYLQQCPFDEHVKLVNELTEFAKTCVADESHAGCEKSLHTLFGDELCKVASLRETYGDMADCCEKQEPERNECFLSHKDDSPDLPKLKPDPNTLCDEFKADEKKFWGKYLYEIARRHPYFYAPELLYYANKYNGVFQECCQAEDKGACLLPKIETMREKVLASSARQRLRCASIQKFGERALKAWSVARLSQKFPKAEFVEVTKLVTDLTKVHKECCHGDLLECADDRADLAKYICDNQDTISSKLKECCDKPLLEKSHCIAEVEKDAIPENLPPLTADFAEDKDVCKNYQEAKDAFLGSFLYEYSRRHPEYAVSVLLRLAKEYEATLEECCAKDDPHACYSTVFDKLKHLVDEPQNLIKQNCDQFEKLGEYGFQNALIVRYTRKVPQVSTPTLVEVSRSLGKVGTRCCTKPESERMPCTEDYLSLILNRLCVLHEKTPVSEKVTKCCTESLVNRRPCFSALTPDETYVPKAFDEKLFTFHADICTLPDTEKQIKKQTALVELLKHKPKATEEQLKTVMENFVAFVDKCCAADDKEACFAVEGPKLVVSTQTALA
# Method in brief: as §1
# [3] = Detection of ART activated species; format: biochemical; conditions: heme: ART or derivative 1:1.20, 30 min, reducing conditions
# Method in brief: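 Heme under reducing conditions was reacted with test compound for 30 min, with no protein. Mixtures were run on a C4 column at 1 mL/min using a 0.05% TFA water/acetonitrile gradient (A/B 63/37 to 52/48 over 15 min, then 15 min hold), with Soret detection at 410 nm. Free heme and AAS peaks were integrated, and AAS was given as a percentage of heme by AUC; mean ± SD, three independent experiments.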
# heme bound to TrK13-WT = assay: Detection of AAS by HPLC, protein-bound heme after G-25 desalting; format: biochemical, Plasmodium falciparum; conditions: heme-TrK13 mixture desalted (G-25) before ART addition
# Method in brief: as §2
# heme-TrK13-C580Y complex = assay: Detection of AAS by UV-visible spectrophotometry; format: biochemical, Plasmodium falciparum; conditions: 200 µM ART, 30 min
# Method in brief: as §1
# heme-bound TrK13-A578S = assay: Detection of AAS by UV-visible spectrophotometry; format: biochemical, Plasmodium falciparum; conditions: 200 µM ART, 30 min
# Method in brief: as §1
# [4] = test system: recombinant TrK13-WT protein; assay: Ferene S colorimetric assay of iron binding; design: species or system Plasmodium falciparum; conditions: TrK13-WT 5 μM, 30-times molar excess (150 μM) FAS, G-25 desalted
# [5] = test system: recombinant TrK13-WT protein; assay: UV-visible spectrophotometry of TrK13-WT with metal salts; format: binding, Plasmodium falciparum; conditions: TrK13-WT 5 μM, metal salt 500 μM (100-times molar excess)
# [6] = test system: TrK13-QNG (E688Q-E691N-H697G); assay: Ferene S colorimetric assay of iron binding; design: species or system Plasmodium falciparum; conditions: Ferene S assay with FAS
# TrK13-WT [7] = target: T1, TrK13-WT; format: binding; conditions: TrK13-WT 10 µM, 10-fold molar excess of competitor
# Method in brief: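 TrK13-WT (10 µM) was preincubated for 1 h at RT with 100 µM reduced heme or a heme analog. Hemin-agarose beads (50% v/v suspension) were then added for 1 h at RT, rotating, in MOPS pH 7.4. Beads were washed five times with MOPS. Bound protein was eluted in Laemmli buffer and resolved by SDS-PAGE with Coomassie staining. Band pixel intensity was expressed relative to the no-competitor band, set as 100%.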
# TrK13-WT [8] = target: T1, TrK13-WT; assay: Tryptophan fluorescence quenching by heme; format: binding
# TrK13-C580Y = target: T2, TrK13-C580Y (Plasmodium falciparum, UniProt Q8IDQ2, C580Y); assay: Tryptophan fluorescence quenching by heme; format: binding
# T2 sequence (Q8IDQ2 189-726 C580Y): T1 sequence (Q8IDQ2 189-726)
# TrK13-R539T = target: T3, TrK13-R539T (Plasmodium falciparum, UniProt Q8IDQ2, R539T); assay: Tryptophan fluorescence quenching by heme; format: binding
# T3 sequence (Q8IDQ2 189-726 R539T): T1 sequence (Q8IDQ2 189-726)
# TrK13-A578S = target: T4, TrK13-A578S (Plasmodium falciparum, UniProt Q8IDQ2, A578S); assay: Tryptophan fluorescence quenching by heme; format: binding
# T4 sequence (Q8IDQ2 189-726 A578S): T1 sequence (Q8IDQ2 189-726)
# [9] = protein 10 µM, heme 0–5 µM, excitation 295 nm
# [10] = tryptophan fluorescence quenching
smiles,measurement,setting,value
"C[C@@H]1CC[C@H]2[C@@H](C)C(=O)O[C@@H]3O[C@@]4(C)CC[C@@H]1[C@]32OO4 [ART, artemisinin]",increase in peak intensity at 380 nm,heme-TrK13-R539T complex,barely detectable increase
same,increase in the intensity of the 380 nm peak vs heme-bound protein without ART,heme-bound TrK13-WT,~ 42%
same,increment in the 380 nm absorbance peak after addition of ART,heme-bound TrK13-WT; Fe^3+ hemin not pre-reduced to Fe^2+ heme,No increment
same,Percentage of AAS versus heme (area under the curve),[1],~ 30%
same,AAS formation (peak absorbance at 380 nm),heme-PfHRP2 complex,no AAS formation
same,changes in the spectral profile of TrK13-WT at 250–700 nm (direct interaction),"TrK13-WT [2]; TrK13-WT 10 µM with excess (200 µM) ART, no heme",no visible changes
same,AAS formation (peak absorbance at 380 nm),heme-BSA complex,no AAS formation
same,AAS peaks in the HPLC chromatogram at 410 nm,[3],additional peaks
same,Percentage of AAS versus heme (area under the curve),heme bound to TrK13-WT,~ 50%
same,increase in peak intensity at 380 nm,heme-TrK13-C580Y complex,barely detectable increase
same,increase in peak intensity at 380 nm,heme-bound TrK13-A578S,~ 176%
"C[C@H]1[C@@H](O)O[C@@H]2O[C@@]3(C)CC[C@H]4[C@H](C)CC[C@@H]1[C@@]24OO3 [DHA, dihydroartemisinin]",AAS peaks in the HPLC chromatogram at 410 nm,[3],additional peaks
"C[C@@H]1CC[C@H]2[C@@H](C)C(=O)O[C@@H]3O[C@@]4(C)CC[C@@H]1[C@]32O4 [DOA, deoxyartemisinin]",increase in the intensity of the 380 nm peak vs heme-bound protein without ART,heme-bound TrK13-WT,no increase; also recorded: no hyperchromic shift
"O=S(=O)([O-])[O-].O=S(=O)([O-])[O-].[Fe+2].[NH4+].[NH4+] [FAS, ferrous ammonium sulfate]",increase in the absorbance at 595 nm in the eluate vs FAS alone or TrK13-WT alone controls,[4],Approximately 10 fold
same,increase in the absorbance of TrK13-WT at 280 nm relative to TrK13-WT alone (no salts),[5],5.82 times
same,reduction in absorbance at 595 nm in TrK13-QNG compared to TrK13-WT,[6],~ 33%
"O=S(=O)([O-])[O-].O=S(=O)([O-])[O-].[Fe+3].[NH4+] [FES, ferric ammonium sulfate]",increase in the absorbance of TrK13-WT at 280 nm relative to TrK13-WT alone (no salts),[5],12.84 times
"C=CC1=C(C)c2cc3[nH]c(cc4nc(cc5[nH]c(cc1n2)c(C)c5CCC(=O)O)C(CCC(=O)O)=C4C)c(C)c3C=C [PPIX, protoporphyrin IX]",inhibition of TrK13-WT binding to hemin-agarose beads,TrK13-WT [7],~ 50%
C=CC1=C(C)c2cc3[n-]c(cc4[n-]c(cc5nc(cc1n2)C(C)=C5C=C)c(C)c4CCC(=O)O)c(CCC(=O)O)c3C.[Zn+2] [Zn-PPIX],"increase in absorbance at 380 nm on ART addition, Zn-PPIX instead of heme","heme-bound TrK13-WT; TrK13-WT with Zn-PPIX, then ART",no increase
same,inhibition of TrK13-WT binding to hemin-agarose beads,TrK13-WT [7],~ 65%
"C=CC1=C(C)c2cc3[nH]c(cc4nc(cc5[nH]c(cc1n2)c(C)c5C=C)C(C)=C4CCC(=O)O)c(CCC(=O)O)c3C.[Fe+3] [heme, ferrous protoporphyrin IX]",Kd,"TrK13-WT [2]; read-out: Kd (double reciprocal plot of 1/ΔA versus 1/[heme]), TrK13-WT 10 µM titrated with heme 0-26 µM, G25 desalted",36.22 ± 0.1 nM
same,Stern-Volmer quenching constant (KSV),TrK13-WT [8]; [9],0.59 µM⁻¹
same,Association constant (Ka),TrK13-WT [8]; [10],1.35E + 11 M^-1
same,Stern-Volmer quenching constant (KSV),TrK13-C580Y; [9],1.75 µM⁻¹
same,Association constant (Ka),TrK13-C580Y; [10],1.47E + 07 M^-1
same,Stern-Volmer quenching constant (KSV),TrK13-R539T; [9],1.17 µM⁻¹
same,Association constant (Ka),TrK13-R539T; [10],7.86E + 07 M^-1
same,Stern-Volmer quenching constant (KSV),TrK13-A578S; [9],0.66 µM⁻¹
same,Association constant (Ka),TrK13-A578S; [10],2.88E + 11 M^-1
